This note sets out measurements from ChEMBL document CHEMBL4346670, “Discovery of Novel Janus Kinase (JAK) and Histone Deacetylase (HDAC) Dual Inhibitors for the Treatment of Hematological Malignancies” (J Med Chem, 2019).

The target in data set [1] is Calcium/calmodulin-dependent protein kinase type 1 (Homo sapiens) (UniProt Q14012). The data set is described as follows: Inhibition of recombinant human CAMK1alpha at 20 nM using CREBtide as substrate measured after 30 mins by LANCE assay relative to control. Summed up:
(§1)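 Single-concentration screen within an 85-kinase panel run by a contract lab, with each compound tested at 20 nM and 200 nM. Human recombinant enzymes were used. Activity was quantified as phosphorylation of a peptide substrate read by LANCE time-resolved detection, and inhibition was expressed relative to control, using the same format as the JAK assay.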
(In general: TR-FRET usually uses a lanthanide donor and a delayed reading to cut background.)

The subject of data set [2] is K562. The data set is described as follows: Induction of apoptosis in human K562 cells assessed as viable cells at 1 uM after 24 hrs by Annexin-V/propidium iodide staining-based flow cytometric analysis (reference value: 85.7%). The class given is functional. As to conditions: Homo sapiens, K562, 24 h; read-out: Activity. (In flow cytometry, cells or beads pass a laser one at a time.)

Data set [3] relates to HEL. Briefly: Antiproliferative activity against HEL cells harboring JAK2 V617F mutant assessed as reduction in cell viability after 48 hrs by MTT assay. The class given is functional, cell-based. As to conditions: Homo sapiens. Background: Formazan colour is commonly taken as a measure of viable cells.
Data set [4] concerns HEL. Briefly: Induction of apoptosis in HEL cells assessed as viable cells at 1 uM after 24 hrs by Annexin-V/propidium iodide staining-based flow cytometric analysis (reference value: 87.5%). In kind it is functional, Homo sapiens. The settings on record: Homo sapiens, HEL, 24 h; read-out: Activity.
Data set [5] has as its target Non-receptor tyrosine-protein kinase TYK2 (Homo sapiens, UniProt P29597). The data set is described as follows: Inhibition of recombinant human TYK2 using Ulight-CAGAGAIETDKEYYTVKD as substrate measured after 60 mins by LANCE assay. Summed up: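 Human recombinant JAK enzyme assays run by a contract lab. IC50 was taken from a non-linear curve fit, with all parameters allowed to float. Assays were run in replicate (n>2) and reported as mean ± SD.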

The target of data set [6] is Histone deacetylase. Briefly: Inhibition of HDAC in human HeLa nuclear extract using Boc-Lys(acetyl)-AMC as substrate preincubated for 5 mins followed by substrate addition and measured after 30 mins by fluorescence assay. In kind it is cell-based.
In data set [7] the target is T1, Tyrosine-protein kinase JAK3 (Homo sapiens, UniProt P52333).
T1 sequence (P52333 whole entry): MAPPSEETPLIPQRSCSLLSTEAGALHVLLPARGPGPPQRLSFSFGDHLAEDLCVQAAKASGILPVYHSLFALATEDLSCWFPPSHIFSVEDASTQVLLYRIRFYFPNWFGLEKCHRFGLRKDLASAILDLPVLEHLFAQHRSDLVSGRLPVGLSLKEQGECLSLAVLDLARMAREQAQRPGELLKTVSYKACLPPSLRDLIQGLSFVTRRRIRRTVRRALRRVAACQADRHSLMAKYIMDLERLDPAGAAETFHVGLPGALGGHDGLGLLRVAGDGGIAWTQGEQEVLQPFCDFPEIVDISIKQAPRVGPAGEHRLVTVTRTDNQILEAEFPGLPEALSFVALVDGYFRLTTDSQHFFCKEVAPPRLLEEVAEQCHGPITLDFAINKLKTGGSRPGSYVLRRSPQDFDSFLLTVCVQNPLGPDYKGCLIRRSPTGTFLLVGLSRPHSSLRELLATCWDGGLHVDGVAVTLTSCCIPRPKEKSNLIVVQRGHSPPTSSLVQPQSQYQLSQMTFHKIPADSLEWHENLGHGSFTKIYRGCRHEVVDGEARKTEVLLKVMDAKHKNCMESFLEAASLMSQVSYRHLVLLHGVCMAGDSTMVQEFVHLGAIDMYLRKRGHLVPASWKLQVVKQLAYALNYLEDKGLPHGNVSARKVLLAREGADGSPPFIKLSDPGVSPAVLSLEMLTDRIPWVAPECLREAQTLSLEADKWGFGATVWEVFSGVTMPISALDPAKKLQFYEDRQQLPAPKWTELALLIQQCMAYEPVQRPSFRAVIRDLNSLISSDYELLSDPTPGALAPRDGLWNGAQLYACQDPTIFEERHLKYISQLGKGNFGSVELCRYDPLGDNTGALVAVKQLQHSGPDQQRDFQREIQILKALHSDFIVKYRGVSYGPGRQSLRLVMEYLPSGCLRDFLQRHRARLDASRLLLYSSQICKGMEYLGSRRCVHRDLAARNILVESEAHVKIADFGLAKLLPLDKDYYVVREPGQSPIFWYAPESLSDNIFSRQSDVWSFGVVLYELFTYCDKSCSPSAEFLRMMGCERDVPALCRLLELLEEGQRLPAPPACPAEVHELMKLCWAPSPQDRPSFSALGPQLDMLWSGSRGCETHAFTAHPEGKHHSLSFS
The data set is described as follows: Inhibition of recombinant human JAK3 using Ulight-CAGAGAIETDKEYYTVKD as substrate measured after 60 mins by LANCE assay.

Data set [8] in a line: Half life in rat liver microsomes at 1 uM in presence of NADPH cofactor for phase 1 metabolism and measured upto 60 mins by LC-MS/MS analysis. In kind it is ADME, Microsome. The gist of the method: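 Liver microsomes (rat or human) incubated with compound at 37 °C, with NADPH for phase I or UDPGA for phase II. Reactions stopped in acetonitrile at set time points, vortexed 5 min, stored at -80 °C. Parent remaining in supernatant measured by LC-MS/MS. t1/2 = -0.693/k, with k the slope of ln fraction remaining versus time.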

Data set [9] addresses Tyrosine-protein kinase JAK2 (Homo sapiens, UniProt O60674). Briefly: Inhibition of recombinant human JAK2 using Ulight-CAGAGAIETDKEYYTVKD as substrate measured after 60 mins by LANCE assay.
Data set [10] has as its system K562. The data set is described as follows: Induction of apoptosis in human K562 cells assessed as early apoptotic cells at 1 uM after 24 hrs by Annexin-V/propidium iodide staining-based flow cytometric analysis (reference value: 7.55%). The class given is functional.
Data set [11] addresses T2, Histone deacetylase 8 (Homo sapiens, UniProt Q9BY41).
T2 sequence (Q9BY41 whole entry): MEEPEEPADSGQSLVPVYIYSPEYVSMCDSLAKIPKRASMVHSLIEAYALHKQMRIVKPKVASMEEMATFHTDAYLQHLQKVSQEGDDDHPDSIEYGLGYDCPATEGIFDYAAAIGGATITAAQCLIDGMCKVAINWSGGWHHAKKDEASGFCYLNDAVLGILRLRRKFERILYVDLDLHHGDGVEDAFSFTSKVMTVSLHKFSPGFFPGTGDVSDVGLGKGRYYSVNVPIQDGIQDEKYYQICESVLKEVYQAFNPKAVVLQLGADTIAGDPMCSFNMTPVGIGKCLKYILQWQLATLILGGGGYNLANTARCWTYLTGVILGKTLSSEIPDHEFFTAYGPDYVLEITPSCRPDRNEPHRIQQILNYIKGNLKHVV
Briefly: Inhibition of HDAC8 (unknown origin) using Boc-Lys(trifluoroacetyl)-AMC as substrate preincubated for 5 mins followed by substrate addition and measured after 30 mins by fluorescence assay.

In data set [12] the target is Cyclin-dependent kinase 6 (Homo sapiens) (UniProt Q00534). The data set is described as follows: Inhibition of recombinant human CDK6 at 20 nM using Ulight-CFFKNIVTPRTPPPSQGK-amide as substrate measured after 60 mins by LANCE assay relative to control. The gist of the method: as §1
Cyclin-dependent kinase 6 (Homo sapiens), sequence (Q00534 whole entry): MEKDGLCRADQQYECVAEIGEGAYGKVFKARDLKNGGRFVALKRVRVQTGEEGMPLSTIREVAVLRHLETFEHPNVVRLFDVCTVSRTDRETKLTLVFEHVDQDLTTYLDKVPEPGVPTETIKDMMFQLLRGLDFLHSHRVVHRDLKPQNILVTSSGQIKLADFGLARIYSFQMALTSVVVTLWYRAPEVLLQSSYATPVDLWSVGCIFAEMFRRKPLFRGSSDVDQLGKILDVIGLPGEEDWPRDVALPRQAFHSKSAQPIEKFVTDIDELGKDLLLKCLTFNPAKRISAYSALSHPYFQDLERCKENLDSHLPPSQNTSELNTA
The test system of data set [13] is HEL. The data set is described as follows: Induction of apoptosis in HEL cells assessed as early apoptotic cells at 1 uM after 24 hrs by Annexin-V/propidium iodide staining-based flow cytometric analysis (reference value: 12.5%). The class given is functional, Homo sapiens.

Non-receptor tyrosine-protein kinase TYK2, sequence (P29597 whole entry): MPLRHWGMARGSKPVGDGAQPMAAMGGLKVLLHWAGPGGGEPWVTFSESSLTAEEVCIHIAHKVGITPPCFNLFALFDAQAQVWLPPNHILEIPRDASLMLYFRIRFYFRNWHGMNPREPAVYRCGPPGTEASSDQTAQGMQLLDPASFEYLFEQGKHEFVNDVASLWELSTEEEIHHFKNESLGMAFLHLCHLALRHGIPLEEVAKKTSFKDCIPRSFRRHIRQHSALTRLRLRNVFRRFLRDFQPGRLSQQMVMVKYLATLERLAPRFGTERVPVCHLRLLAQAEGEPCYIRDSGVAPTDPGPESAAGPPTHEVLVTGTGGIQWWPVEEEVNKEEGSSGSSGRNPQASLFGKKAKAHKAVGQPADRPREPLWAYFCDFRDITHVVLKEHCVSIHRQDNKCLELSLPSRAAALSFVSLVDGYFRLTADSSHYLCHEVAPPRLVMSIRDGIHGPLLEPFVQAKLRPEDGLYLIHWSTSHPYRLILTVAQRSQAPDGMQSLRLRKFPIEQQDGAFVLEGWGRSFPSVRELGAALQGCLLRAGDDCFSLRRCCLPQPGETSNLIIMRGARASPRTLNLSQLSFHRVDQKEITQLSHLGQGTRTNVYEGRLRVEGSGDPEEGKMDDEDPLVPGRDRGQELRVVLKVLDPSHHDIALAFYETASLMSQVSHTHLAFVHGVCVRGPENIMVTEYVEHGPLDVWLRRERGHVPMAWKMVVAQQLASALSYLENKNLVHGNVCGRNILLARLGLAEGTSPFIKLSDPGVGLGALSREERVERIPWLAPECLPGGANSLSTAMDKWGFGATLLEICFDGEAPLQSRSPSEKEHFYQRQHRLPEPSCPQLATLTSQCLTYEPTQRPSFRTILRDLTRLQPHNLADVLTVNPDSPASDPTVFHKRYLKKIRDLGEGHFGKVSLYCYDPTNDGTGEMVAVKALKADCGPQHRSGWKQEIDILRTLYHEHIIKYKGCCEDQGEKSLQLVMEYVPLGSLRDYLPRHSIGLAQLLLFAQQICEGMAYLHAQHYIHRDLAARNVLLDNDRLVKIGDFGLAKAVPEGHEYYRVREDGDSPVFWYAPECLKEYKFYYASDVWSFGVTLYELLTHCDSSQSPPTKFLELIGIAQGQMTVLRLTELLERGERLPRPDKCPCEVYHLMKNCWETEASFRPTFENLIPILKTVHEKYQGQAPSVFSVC
Tyrosine-protein kinase JAK2, sequence (O60674 whole entry): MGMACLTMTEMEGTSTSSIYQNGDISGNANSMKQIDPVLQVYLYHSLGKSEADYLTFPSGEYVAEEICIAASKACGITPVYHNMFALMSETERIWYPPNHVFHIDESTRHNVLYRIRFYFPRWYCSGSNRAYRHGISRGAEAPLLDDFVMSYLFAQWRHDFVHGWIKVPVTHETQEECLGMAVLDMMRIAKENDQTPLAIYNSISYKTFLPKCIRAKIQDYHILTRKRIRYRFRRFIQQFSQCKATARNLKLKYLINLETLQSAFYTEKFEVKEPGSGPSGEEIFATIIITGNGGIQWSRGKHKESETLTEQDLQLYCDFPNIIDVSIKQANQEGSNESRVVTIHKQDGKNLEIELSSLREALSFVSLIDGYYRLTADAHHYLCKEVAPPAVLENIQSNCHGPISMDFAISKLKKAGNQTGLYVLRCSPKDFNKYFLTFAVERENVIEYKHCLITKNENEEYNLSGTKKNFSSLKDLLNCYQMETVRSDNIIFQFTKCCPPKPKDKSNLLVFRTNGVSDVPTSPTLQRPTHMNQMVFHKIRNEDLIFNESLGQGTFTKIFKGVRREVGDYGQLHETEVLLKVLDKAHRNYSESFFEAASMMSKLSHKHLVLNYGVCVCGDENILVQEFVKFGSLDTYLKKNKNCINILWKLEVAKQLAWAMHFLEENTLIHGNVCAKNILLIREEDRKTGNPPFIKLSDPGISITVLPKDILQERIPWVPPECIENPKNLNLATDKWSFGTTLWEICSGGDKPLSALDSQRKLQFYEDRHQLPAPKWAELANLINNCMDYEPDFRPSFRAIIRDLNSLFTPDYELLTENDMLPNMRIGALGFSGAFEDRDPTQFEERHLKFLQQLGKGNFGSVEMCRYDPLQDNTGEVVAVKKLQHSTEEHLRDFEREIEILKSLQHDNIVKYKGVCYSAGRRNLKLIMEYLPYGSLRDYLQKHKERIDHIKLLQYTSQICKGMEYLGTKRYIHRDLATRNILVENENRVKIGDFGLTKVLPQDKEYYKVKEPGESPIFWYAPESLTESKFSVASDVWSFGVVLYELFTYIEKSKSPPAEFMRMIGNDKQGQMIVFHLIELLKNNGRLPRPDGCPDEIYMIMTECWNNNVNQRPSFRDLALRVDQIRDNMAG
Calcium/calmodulin-dependent protein kinase type 1 (Homo sapiens), sequence (Q14012 whole entry, looked up): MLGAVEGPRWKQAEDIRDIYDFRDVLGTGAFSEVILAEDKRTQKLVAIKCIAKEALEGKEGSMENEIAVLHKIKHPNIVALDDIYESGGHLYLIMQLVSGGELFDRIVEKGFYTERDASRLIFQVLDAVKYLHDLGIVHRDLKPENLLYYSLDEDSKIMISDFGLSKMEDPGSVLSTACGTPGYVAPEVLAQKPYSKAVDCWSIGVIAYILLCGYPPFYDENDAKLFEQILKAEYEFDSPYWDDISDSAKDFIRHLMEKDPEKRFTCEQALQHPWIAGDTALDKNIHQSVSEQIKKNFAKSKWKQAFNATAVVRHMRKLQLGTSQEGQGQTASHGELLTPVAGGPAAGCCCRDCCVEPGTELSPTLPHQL

For `O=C(CCCCCn1cc(Nc2ncc(Cl)c(Nc3ccc(Cl)cc3)n2)cn1)NO`, the results for the inhibition in data set [1] and in data set [12] were 2% and 10%, respectively. For the same compound, the viability at 1 µM was 17.6% in data set [2] and 4.31% in data set [4]. Also, the IC50 was found to be 90 nM in [3]; 49 nM in [5]; 2 nM in data set [6]; 7.4 nM in data set [7]; 4 nM in data set [9]; 2470 nM in [11]. The half-life at 1 µM in data set [8] was determined as 14.6 min. The Activity in data set [10] is listed as 34.4%; in [13], 27.8%.

Regarding `O=C(CCCCCCn1cc(Nc2ncc(Cl)c(Nc3cccc(Cl)c3)n2)cn1)NO`, the viability at 1 µM in [2] amounted to 53.6%; in data set [4], 5.97%. The IC50 in data set [3] turned out to be 140 nM; in data set [5], 67 nM; in data set [6], 20 nM; in data set [7], 3.3 nM; in data set [9], 10 nM; in data set [11], 840 nM. Moreover, the Activity in [10] was 15.3%; in [13], 22.8%.

The inhibition is the share of the control response that was lost under treatment. One may read the IC50 as the midpoint of a concentration-inhibition curve. As a reminder, the half-life is how long it takes for the measured level to halve.
